{
  "source": "paper PMC6619336",
  "about": "(Clinical Pharmacology in Drug Development, 2018)",
  "key": {"[1]": {"settings": "subjects with moderate hepatic impairment; cited from earlier work"}, "[2]": {"settings": "single 300‐mg (capsule) dose, day 1 of administration; study 15L‐CL‐003; cited from earlier work"}, "cytochrome P450 (CYP) 3A": {"tested_on": "cytochrome P450 (CYP) 3A", "settings": "cited from earlier work"}, "[3]": {"experiment": "Metabolic profiling of 14C-amenamevir in plasma, urine and feces", "type": "in vivo, human", "settings": "single oral 200 mg", "method_in_brief": "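After one fasted oral 200 mg dose of 14C-labelled test compound in 8% hydroxypropyl-β-cyclodextrin, healthy men gave plasma predose and at 0.5, 1, 2, 4, 6, 8, 10 and 12 h. Urine and fecal homogenates (stored at −70 °C) were also collected. Radiochromatograms were run by HPLC for all matrices. Urine and fecal metabolites were identified by LC-MS/MS.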"}, "[4]": {"settings": "300‐mg dose (capsule); mean ± SD; study 15L‐CL‐002; cited from earlier work"}, "VZV": {"tested_on": "VZV", "settings": "preclinical studies; cited from earlier work"}, "[5]": {"settings": "300‐mg dose (capsule); mean ± SD; study 15L‐CL‐001; cited from earlier work"}, "[6]": {"settings": "subjects with severe renal impairment; cited from earlier work"}, "[7]": {"type": "in vivo, human", "method_in_brief": "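Healthy men (n = 6) got one fasted oral 200 mg dose of 14C-labelled test compound (1.8 MBq) in water with 8% hydroxypropyl-β-cyclodextrin. Urine and feces were collected for 8 days. Expired air was sampled predose to 72 h and trapped in 1 N hyamine hydroxide with phenolphthalein. Urine and feces were homogenized, and radioactivity was read by liquid scintillation. Urinary parent was measured by LC-MS/MS. CL_R = Ae/AUC over the largest common quantifiable interval.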"}, "[8]": {"experiment": "Safety and tolerability of single-dose amenamevir in healthy volunteers", "type": "in vivo, human", "settings": "single 200 mg dose; for subjects with treatment‐emergent AEs: 6 subjects dosed", "method_in_brief": "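Six healthy men aged 18–65 years received one fasted oral 200 mg dose and were monitored from screening through admission, discharge and a post-study visit. Adverse events were collected from spontaneous reports and non-leading questioning, coded with MedDRA v10.0, and graded for severity and treatment relation. Checks covered blood pressure, heart rate, ECG, physical examination, chemistry, hematology, urinalysis, serology and drug/alcohol screens.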"}, "[9]": {"settings": "healthy volunteers, cited from earlier work"}, "[10]": {"type": "in vivo, human", "method_in_brief": "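Six healthy men were dosed fasted, orally, once at 200 mg of 14C-labelled test compound (1.8 MBq) in water with 8% hydroxypropyl-β-cyclodextrin. Blood was drawn predose and from 15 min to 72 h, kept on ice, and spun at 1500g for 10 min at 4 °C within 30 min. Plasma radioactivity was read by liquid scintillation and parent by LC-MS/MS. Parameters were noncompartmental, with values below LLOQ set to zero.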", "remark": "listed apart in the source"}, "[11]": {"settings": "single oral 200 mg, n = 5, mean ± SD, 8 days of sampling"}, "[12]": {"settings": "^14C‐radioactivity in plasma, single oral 200 mg, n = 6, mean ± SD"}, "[13]": {"settings": "^14C‐radioactivity in whole blood, single oral 200 mg, n = 6, mean ± SD"}, "[14]": {"settings": "^14C‐radioactivity, single oral 200 mg"}},
  "note": "Where two headings read alike, the source gives them in different places. Marks after values point to notes of the source that are not given here.",
  "data": [
    {"smiles": "Cc1cccc(C)c1N(CC(=O)Nc1ccc(-c2ncon2)cc1)C(=O)C1CCS(=O)(=O)CC1", "note": "[Amenamevir]", "values": [
      {"measurement": "pharmacokinetic profile in moderate hepatic impairment", "setting": "[1]", "result": "not significantly altered"},
      {"measurement": "drug excreted in the urine", "setting": "[2]", "result": 11.07, "unit": "%"},
      {"measurement": "renal clearance", "setting": "[2]", "result": 2.45, "unit": "L/h"},
      {"measurement": "relation to CYP3A", "setting": "cytochrome P450 (CYP) 3A", "result": "both a substrate and inducer"},
      {"measurement": "share of the administered dose in feces", "setting": "[3]; feces 0 to 72 hours after the dose", "result": "< 0.1", "unit": "%"},
      {"measurement": "share of the total radioactivity in plasma", "setting": "[3]; plasma samples 0.5 to 12 hours after the dose", "result": 80, "unit": "%"},
      {"measurement": "share of the total radioactivity excreted in urine", "setting": "[3]; urine 0–48 hours after the dose", "result": "approximately 55%"},
      {"measurement": "half‐life", "setting": "[4]", "result": "7.85 ± 1.62", "unit": "h"},
      {"measurement": "peak concentration of drug in blood plasma", "setting": "[4]", "result": "1093 ± 201", "unit": "ng/mL"},
      {"measurement": "activity against VZV compared with acyclovir and valacyclovir", "setting": "VZV", "result": "more potent than acyclovir and valacyclovir"},
      {"measurement": "half‐life", "setting": "[5]", "result": "6.88 ± 0.56", "unit": "h"},
      {"measurement": "peak concentration of drug in blood plasma", "setting": "[5]", "result": "1040 ± 264", "unit": "ng/mL"},
      {"measurement": "renal clearance in severe renal impairment", "setting": "[6]", "result": "reduced renal clearance"},
      {"measurement": "CL renal", "setting": "[7]; human, urine and plasma, po, 200 mg", "result": 40.7, "unit": "mL/min"},
      {"measurement": "dose eliminated by 168 hours after the dose", "setting": "[7]; single oral 200 mg", "result": "> 95", "unit": "%"},
      {"measurement": "Ae expired air (cumulative recovery of ^14C‐radioactivity)", "setting": "[7]; single oral 200 mg, N = 6, listed as 14C‐amenamevir", "result": 0, "unit": "%"},
      {"measurement": "Ae urine (cumulative recovery of ^14C‐radioactivity)", "setting": "[7]; single oral 200 mg, N = 6, mean ± SD, 8 days of sampling", "result": "20.6 ± 4.0", "unit": "%"},
      {"measurement": "Ae feces (cumulative recovery of ^14C‐radioactivity)", "setting": "[7]; [11]", "result": "74.6 ± 3.0 ^a %"},
      {"measurement": "Ae total (cumulative recovery of ^14C‐radioactivity)", "setting": "[7]; [11]", "result": 95.3, "unit": "%"},
      {"measurement": "Ae total (cumulative recovery of ^14C‐radioactivity)", "setting": "[7]; single oral 200 mg, n = 5, mean ± SD, 8 days of sampling, listed as 14C‐amenamevir", "result": "95.3 ± 1.8 ^a %"},
      {"measurement": "Cumulative Aelast (amenamevir excreted into urine)", "setting": "[7]; unchanged amenamevir in urine by LC‐MS/MS, single oral 200 mg, N = 6, mean ± SD", "result": "20.9 ± 5.5", "unit": "mg"},
      {"measurement": "clinical laboratory evaluations, vital signs, electrocardiogram recordings", "setting": "[8]", "result": "No clinically important abnormalities"},
      {"measurement": "deaths, serious AEs, or AEs resulting in discontinuation", "setting": "[8]", "result": "No deaths, serious AEs, or AEs resulting in discontinuation were reported"},
      {"measurement": "subjects with treatment‐emergent AEs", "setting": "[8]", "result": 3},
      {"measurement": "subjects with treatment‐emergent AEs", "setting": "[8]; listed as amenamevir", "result": "Three"},
      {"measurement": "severity of AEs", "setting": "[8]; all 3 AEs", "result": "mild"},
      {"measurement": "safety and tolerability", "setting": "[8]; healthy male subjects, n = 6", "result": "safe and well tolerated"},
      {"measurement": "dose proportionality of pharmacokinetics", "setting": "[9]", "result": "less than dose proportional"},
      {"measurement": "safety and tolerability", "setting": "[9]; single doses of 5 to 2400 mg or 300 to 600 mg/day for 7 days", "result": "safe and well tolerated"},
      {"measurement": "AUCinf", "setting": "[10]; [12]", "result": "10,997 ± 2530 ng · h/mL"},
      {"measurement": "AUClast", "setting": "[10]; [12]", "result": "10,076 ± 2912 ng · h/mL"},
      {"measurement": "Cmax", "setting": "[10]; [12]", "result": "1041 ± 324", "unit": "ng/mL"},
      {"measurement": "t½", "setting": "[10]; [12]", "result": "8.03 ± 0.81", "unit": "h"},
      {"measurement": "tmax", "setting": "[10]; ^14C‐radioactivity in plasma, single oral 200 mg, n = 6, median (range)", "result": "1.00 (1.00–3.02) hours"},
      {"measurement": "AUCinf", "setting": "[10]; [13]", "result": "10,425 ± 2265 ng · h/mL"},
      {"measurement": "AUClast", "setting": "[10]; [13]", "result": "8530 ± 2263", "unit": "ng·h/mL"},
      {"measurement": "Cmax", "setting": "[10]; [13]", "result": "919 ± 284", "unit": "ng/mL"},
      {"measurement": "t½", "setting": "[10]; [13]", "result": "9.19 ± 2.13", "unit": "h"},
      {"measurement": "tmax", "setting": "[10]; ^14C‐radioactivity in whole blood, single oral 200 mg, n = 6, median (range)", "result": "1.00 (1.00–2.00) hours"},
      {"measurement": "Whole blood:plasma ratio of AUCinf", "setting": "[10]; [14]", "result": 0.951},
      {"measurement": "Whole blood:plasma ratio of AUClast", "setting": "[10]; [14]", "result": 0.852},
      {"measurement": "Whole blood:plasma ratio of Cmax", "setting": "[10]; [14]", "result": 0.885},
      {"measurement": "AUC(0-inf)", "setting": "[10]; human, plasma, po, 200 mg", "result": "8820 ± 2510", "unit": "ng·h/mL"},
      {"measurement": "AUC(0-t)", "setting": "[10]; human, plasma, po, 200 mg", "result": "8690 ± 2490", "unit": "ng·h/mL"},
      {"measurement": "Cmax", "setting": "[10]; human, plasma, po, 200 mg", "result": "1020 ± 404", "unit": "ng/mL"},
      {"measurement": "half-life", "setting": "[10]; human, plasma, po, 200 mg", "result": "7.65 ± 0.49", "unit": "h"},
      {"measurement": "tmax", "setting": "[10]; human, plasma, po, 200 mg", "result": 1.5, "unit": "h"}
    ]}
  ]
}
